ChEMBL document CHEMBL1821621, “Isolation and biological evaluation of jatrophane diterpenoids from Euphorbia dendroides” (J Nat Prod, 2011)

What was measured:
[1] = biological target: T1, ATP-dependent translocase ABCB1 (Homo sapiens, UniProt P08183); assay: Reversal of MDR1-mediated paclitaxel resistance in human NCI-H460 cells assessed as ratio of compound IC50 to IC50 of paclitaxel at 2.5 uM after 72 hrs by SRB assay; type: cell-based; conditions: nci-h460, 72 h
Outline: (§1)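 Growth was read by SRB assay. Relative reversion = IC50 of paclitaxel / IC50 of the combination. Interaction was scored by the combination index method (median effect, multiple drug effect equation).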

[2] = biological target: T1, ATP-dependent translocase ABCB1; assay: Reversal of MDR1-mediated paclitaxel resistance in multidrug resistant human NCI-H460 cells assessed as combination index at 1 uM after 72 hrs by SRB assay; type: cell-based; conditions: nci-h460, 72 h
Outline: as §1, with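 “Resistant NCI-H460/R cells received 1, 2.5 or 5 μM compound simultaneously with 0.0055 μM paclitaxel for 72 h. Growth” for “Growth”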

[3] = Anticancer activity against human U87MG cells after 72 hrs by SRB assay; type: functional, cell-based, U-87MG ATCC; conditions: U-87 MG
Outline: (§2)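 Cells were seeded in 96-well plates and left overnight: NCI-H460 and DLD-1 at 2000 cells/well, U-87 MG and NCI-H460/R at 4000 cells/well. NCI-H460/R was selected from NCI-H460 and kept in 100 nM doxorubicin. Compound exposure lasted 72 h. Cellular protein was stained with sulforhodamine B, and IC50 was obtained by linear regression.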

[4] = biological target: T1, ATP-dependent translocase ABCB1; assay: Reversal of MDR1-mediated doxorubicin resistance in human NCI-H460 cells assessed as ratio of compound IC50 to IC50 of paclitaxel at 5 uM after 72 hrs by SRB assay; type: cell-based; conditions: nci-h460, 72 h, in the assay text read “IC50 of doxorubicin” for “IC50 of paclitaxel”
Outline: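 NCI-H460/R cells received 5 μM compound simultaneously with 0.055 μM doxorubicin for 72 h, read by SRB. Relative reversion = IC50 of doxorubicin alone / IC50 of the combination. Values are the mean ± standard deviation of five independent experiments, with IC50 by linear regression.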

DLD-1 = assay: Anticancer activity against human DLD1 cells after 72 hrs by SRB assay; type: functional, cell-based; conditions: DLD-1, 72 h; outline: as §2
[5] = biological target: T1, ATP-dependent translocase ABCB1; assay: Reversal of MDR1-mediated paclitaxel resistance in multidrug resistant human NCI-H460 cells assessed as combination index at 2.5 uM after 72 hrs by SRB assay; type: cell-based; conditions: nci-h460, 72 h
Outline: as §1, with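 “Resistant NCI-H460/R cells received 1, 2.5 or 5 μM compound simultaneously with 0.0055 μM paclitaxel for 72 h. Growth” for “Growth”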

[6] = biological target: T1, ATP-dependent translocase ABCB1; assay: Reversal of MDR1-mediated paclitaxel resistance in multidrug resistant human NCI-H460 cells assessed as Rho123 accumulation at 20 uM after 30 mins by FACScalibur flow cytometry relative to control; type: cell-based; conditions: nci-h460, 0.5 h
Outline: (§3)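 NCI-H460/R cells were grown to 80% confluence, trypsinized and resuspended in medium containing Rho123. They were treated with compound at 5 or 20 μM for 30 min at 37 °C in 5% CO2, and Rho123 fluorescence (FL2-H) was read by flow cytometry. FAR = FL2-H of treated MDR cells / FL2-H of untreated MDR control.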

[7] = biological target: T1, ATP-dependent translocase ABCB1; assay: Reversal of MDR1-mediated paclitaxel resistance in multidrug resistant human NCI-H460 cells assessed as combination index at 5 uM after 72 hrs by SRB assay; type: cell-based; conditions: nci-h460, 72 h
Outline: as §1, with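 “Resistant NCI-H460/R cells received 1, 2.5 or 5 μM compound simultaneously with 0.0055 μM paclitaxel for 72 h. Growth” for “Growth”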

NCI-H460 [8] = assay: Anticancer activity against human NCI-H460 cells after 72 hrs by SRB assay; type: functional, cell-based; conditions: NCI-H460, 72 h; outline: as §2
NCI-H460 [9] = assay: Anticancer activity against multidrug resistant human NCI-H460 cells after 72 hrs by SRB assay; type: functional, cell-based; conditions: NCI-H460, 72 h; outline: as §2
[10] = biological target: T1, ATP-dependent translocase ABCB1; assay: Reversal of MDR1-mediated paclitaxel resistance in multidrug resistant human NCI-H460 cells assessed as Rho123 accumulation at 5 uM after 30 mins by FACScalibur flow cytometry relative to control; type: cell-based; conditions: nci-h460, 0.5 h; outline: as §3
[11] = biological target: T1, ATP-dependent translocase ABCB1; assay: Reversal of MDR1-mediated doxorubicin resistance in multidrug resistant human NCI-H460 cells assessed as combination index at 5 uM after 72 hrs by SRB assay; conditions: nci-h460, 72 h
[12] = biological target: T1, ATP-dependent translocase ABCB1; assay: Reversal of MDR1-mediated paclitaxel resistance in human NCI-H460 cells assessed as ratio of compound IC50 to IC50 of paclitaxel at 1 uM after 72 hrs by SRB assay; type: cell-based; conditions: nci-h460, 72 h
Outline: as §1, with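 “Resistant NCI-H460/R cells received 1, 2.5 or 5 μM compound simultaneously with 0.0055 μM paclitaxel for 72 h. Growth” for “Growth”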

T1 sequence (P08183 whole entry): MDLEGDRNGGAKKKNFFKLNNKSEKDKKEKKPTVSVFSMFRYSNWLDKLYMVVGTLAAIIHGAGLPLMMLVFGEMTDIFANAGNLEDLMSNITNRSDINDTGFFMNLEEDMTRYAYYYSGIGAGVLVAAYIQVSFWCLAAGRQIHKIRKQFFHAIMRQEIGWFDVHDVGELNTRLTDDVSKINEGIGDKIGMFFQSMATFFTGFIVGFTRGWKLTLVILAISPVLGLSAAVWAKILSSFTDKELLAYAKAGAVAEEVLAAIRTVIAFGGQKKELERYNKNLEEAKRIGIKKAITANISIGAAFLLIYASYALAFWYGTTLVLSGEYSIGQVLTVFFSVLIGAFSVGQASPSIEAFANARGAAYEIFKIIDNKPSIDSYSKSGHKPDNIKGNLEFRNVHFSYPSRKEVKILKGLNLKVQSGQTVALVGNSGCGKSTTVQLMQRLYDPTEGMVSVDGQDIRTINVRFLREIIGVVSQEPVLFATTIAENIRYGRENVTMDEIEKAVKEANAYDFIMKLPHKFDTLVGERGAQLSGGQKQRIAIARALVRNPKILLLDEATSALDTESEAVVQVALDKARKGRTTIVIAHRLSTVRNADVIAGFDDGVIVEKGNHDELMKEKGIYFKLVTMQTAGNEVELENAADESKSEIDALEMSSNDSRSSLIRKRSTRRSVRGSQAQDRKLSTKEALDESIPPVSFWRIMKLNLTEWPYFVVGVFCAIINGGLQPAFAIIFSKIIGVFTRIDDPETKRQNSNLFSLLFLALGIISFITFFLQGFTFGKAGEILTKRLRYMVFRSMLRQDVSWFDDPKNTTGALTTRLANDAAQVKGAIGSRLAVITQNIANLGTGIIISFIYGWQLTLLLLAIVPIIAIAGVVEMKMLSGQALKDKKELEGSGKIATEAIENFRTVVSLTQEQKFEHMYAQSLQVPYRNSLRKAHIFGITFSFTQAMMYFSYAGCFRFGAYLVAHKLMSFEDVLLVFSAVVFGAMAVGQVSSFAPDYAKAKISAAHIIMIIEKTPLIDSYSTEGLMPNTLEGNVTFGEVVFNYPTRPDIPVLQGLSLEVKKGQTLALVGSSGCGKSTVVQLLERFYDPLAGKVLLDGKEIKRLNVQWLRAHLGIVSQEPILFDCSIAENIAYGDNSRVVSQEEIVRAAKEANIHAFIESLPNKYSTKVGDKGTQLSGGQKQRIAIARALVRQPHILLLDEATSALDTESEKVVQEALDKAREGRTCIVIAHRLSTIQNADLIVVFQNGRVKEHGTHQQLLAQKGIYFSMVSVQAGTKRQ

Row | Structure (SMILES) | Ratio IC50 [1] | fractional inhibitory concentration index (FICI) [2] | IC30 [3] | IC50 [3] | Ratio IC50 [4] | IC30 (DLD-1) | IC50 (DLD-1) | fractional inhibitory concentration index (FICI) [5] | Ratio [6] | fractional inhibitory concentration index (FICI) [7] | IC30 (NCI-H460 [8]) | IC50 (NCI-H460 [8]) | IC30 (NCI-H460 [9]) | IC50 (NCI-H460 [9]) | Ratio [10] | fractional inhibitory concentration index (FICI) [11] | Ratio IC50 [12]
1 | C=C1[C@@H](OC(=O)C(C)C)[C@@H](OC(C)=O)[C@@H](OC(=O)c2cccnc2)C(C)(C)/C=C/[C@@H](C)C(=O)[C@@]2(O)C[C@H](C)[C@H](OC(=O)CC)[C@@H]2[C@H]1OC(C)=O [EUPHODENDROPHANE A] | 19 | < 0.5 | 74.7 µM | 155 µM | 19 | 7.3 µM | 59.3 µM | < 1 | 3.2 | < 0.5 | 31 µM | 46.6 µM | 26.6 µM | 44.8 µM | 2.1 | < 0.5 | 3
2 | CC1=C[C@@H]2[C@H](C1=O)[C@H](O)C(C)=C[C@H]1[C@@H]3C(C)(C)[C@]3(OC(=O)C(C)C)[C@H](OC(=O)c3ccccc3)[C@@H](C)[C@]21O [EUPHODENDRIANE A] |  |  | 33.2 µM | 60.1 µM |  | 13.3 µM | 27.4 µM |  |  |  | 7 µM | 14.3 µM | 15.7 µM | 26 µM |  |  | 
3 | COc1ccc(CCN(C)CCCC(C#N)(c2ccc(OC)c(OC)c2)C(C)C)cc1OC (stereo not drawn) |  | < 1 |  |  |  |  |  | < 0.5 |  | < 0.5 |  |  |  |  |  | < 0.5 | 
4 | CC(=O)O[C@H]1C(=O)[C@@]2(C)[C@H]([C@H](OC(=O)c3ccccc3)[C@]3(O)C[C@H](OC(=O)[C@H](O)[C@@H](NC(=O)c4ccccc4)c4ccccc4)C(C)=C1C3(C)C)[C@]1(OC(C)=O)CO[C@@H]1C[C@@H]2O [PACLITAXEL] |  |  | 0.049 µM | 0.09 µM |  | 0.023 µM | 0.039 µM |  |  |  | 0.0036 µM | 0.0094 µM | 0.44 µM | 2.08 µM |  |  | 
5 | CC(=O)OC/C1=C/[C@H]2[C@@H](OC(C)=O)[C@](C)(OC(C)=O)C[C@]2(OC(C)=O)C(=O)[C@H](C)/C=C/C(C)(C)[C@H](OC(=O)c2cccnc2)[C@H](OC(C)=O)[C@@H]1OC(=O)C(C)C [EUPHODENDROPHANE F] |  |  | 27.3 µM | 65.5 µM |  | 38.8 µM | 75.3 µM |  |  |  | 4.8 µM | 14.8 µM | 51.9 µM | 90.8 µM |  |  | 
6 | C=C1[C@@H](OC(=O)C(C)C)[C@@H](OC(=O)c2ccccc2)[C@@H](OC(C)=O)C(C)(C)/C=C/[C@@H](C)C(=O)[C@@]2(O)C[C@H](C)[C@H](OC(=O)CC)[C@@H]2[C@H]1OC(C)=O [EUPHODENDROPHANE E] |  |  | 14.1 µM | 73.1 µM |  | 13.7 µM | 37.9 µM |  |  |  | 8.3 µM | 21.9 µM | 15.2 µM | 49.8 µM |  |  | 
7 | C=C1[C@@H](OC(C)=O)[C@@H](OC(=O)c2ccccc2)[C@@H](OC(C)=O)C(C)(C)/C=C/[C@@H](C)C(=O)[C@@]2(O)C[C@H](C)[C@H](OC(=O)C(C)C)[C@@H]2[C@H]1OC(C)=O [EUPHODENDROPHANE D] |  |  | 10.4 µM | 52.6 µM |  | 14.2 µM | 42.7 µM |  |  |  | 11.7 µM | 21.3 µM | 14.6 µM | 30.1 µM |  |  | 
8 | C=C1[C@@H](OC(=O)C(C)C)[C@@H](OC(C)=O)[C@@H](OC(=O)c2cccnc2)C(C)(C)/C=C/[C@@H](C)C(=O)[C@@]2(O)C[C@H](C)[C@H](OC(=O)C(C)C)[C@@H]2[C@H]1OC(C)=O [EUPHODENDROPHANE B] | 25 | < 1 | 6.8 µM | 108 µM | 28 | 4.8 µM | 22.1 µM | < 1 | 3 | < 0.5 | 6.1 µM | 16.2 µM | 3.9 µM | 17.2 µM | 1.9 | < 0.5 | 11
